Source: ChEMBL document CHEMBL2434889, “New orally effective 3-(2-nitro)phenylpropanamide analgesic derivatives: synthesis and antinociceptive evaluation” (Eur J Med Chem, 2013)
Activity calls are given as the source filed them.

Assays:
Mus musculus [1] = assay: Antinociceptive activity in mouse assessed as inhibition of acetic acid-induced writhing response at 100 umol/kg, ip after 10 mins measured for 10 mins; format: functional
In short: (§1)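 Mice (20–24 g) dosed intraperitoneally, then given 0.5% aqueous acetic acid i.p. at 10 ml/kg. Stretches (back arching, pelvic rotation, hind-limb extension) were counted in an observation beaker for 10 min, starting 10 min after the acid. % inhibition is versus the control group. n = 50 mice for control and reference groups, 10 per other treatment. ANOVA with Fisher PLSD.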

Mus musculus [2] = assay: Antinociceptive activity in mouse assessed as inhibition of acetic acid-induced writhing response at 3 mg/kg, ip after 10 mins measured for 10 mins; format: functional; details: route intraperitoneal; in short: as §1
Mus musculus [3] = assay: Toxicity in mouse at 3 mg/kg, ip; format: organism-based; design: dose 3 mg/kg, route intraperitoneal; details: in vivo
Mus musculus [4] = assay: Antinociceptive activity in mouse assessed as increase of forepaw licking latency at 100 umol/kg, ip measured after 15 to 60 mins by hot plate test; format: functional, organism-based
In short: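 Hot-plate test at 55 °C with groups of 10 mice. Latency to forepaw licking was timed by stopwatch. Baseline was read twice before injection, and only mice reacting within 4–12 s were used. Readings were taken at 15, 30, 45 and 60 min after ip dosing, with a 30 s cutoff. Vehicle was physiological serum; morphine 5 mg/kg served as reference. Data are mean ± SEM, one-way ANOVA with Fisher PLSD.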

Mus musculus [5] = assay: Toxicity in mouse assessed as effect on locomotion at 33 to 100 umol/kg, ip measured after 25 to 35 mins; format: organism-based; details: in vivo
In short: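 Mice were injected ip with drug or saline and returned at once to photocell-beam cages for 1 h. Horizontal locomotion was scored as cage crossings and analysed over 25–35 min post-treatment, the same window as the writhing counts. Methylphenidate 10 mg/kg and haloperidol 0.5 mg/kg served as stimulant and depressant references. Statistics by Fisher PLSD.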

Mus musculus [6] = assay: Antinociceptive activity in mouse assessed as inhibition of acetic acid-induced writhing response at 33.3 umol/kg, po after 10 mins measured for 10 mins; format: functional
In short: (§2)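 Oral dosing, with 8 mice per treatment group. Writhing was induced by 0.5% aqueous acetic acid i.p. (10 ml/kg). Stretches were tallied over 10 min, beginning 10 min after the acid. % inhibition of constrictions is relative to the control group. Statistics by ANOVA and Fisher PLSD.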

Mus musculus [7] = assay: Antinociceptive activity in mouse assessed as inhibition of acetic acid-induced writhing response at 100 umol/kg, po after 10 mins measured for 10 mins; format: functional; in short: as §2
Mus musculus [8] = assay: Antinociceptive activity in mouse assessed as inhibition of acetic acid-induced writhing response at 10 umol/kg, po after 10 mins measured for 10 mins; format: functional; in short: as §2
Mus musculus [9] = assay: Antinociceptive activity in mouse assessed as inhibition of acetic acid-induced writhing response at 15 mg/kg, ip after 10 mins measured for 10 mins; format: functional; details: route intraperitoneal; in short: as §1

Row | SMILES | inhibition in vivo at 3 mg/kg (Mus musculus [2]) [%] | Activity (Mus musculus [3]) | further results
1 | CCCCCCNC(=O)CCc1cc2c(cc1[N+](=O)[O-])OCO2 | 38.6 | Non-toxic | inhibition in vivo at 100 µmol/kg (Mus musculus [1]): 26%
2 | O=C(CCc1cc2c(cc1[N+](=O)[O-])OCO2)Nc1ccccn1 | 10 | Non-toxic | 
3 | O=C(CCc1cc2c(cc1[N+](=O)[O-])OCO2)N1CCN(c2ccccc2)CC1 | 21.5 | Non-toxic | 
4 | COc1ccccc1N1CCN(C(=O)CCc2cc3c(cc2[N+](=O)[O-])OCO3)CC1 | 4.8 | Non-toxic | 
5 | O=C(CCc1cc2c(cc1[N+](=O)[O-])OCO2)N1CCN(CCO)CC1 | 32.9 | Non-toxic | 
6 | COc1ccc(N2CCN(C(=O)CCc3ccc4c(c3)OCO4)CC2)cc1 | 2.4 | Non-toxic | 
7 | COc1ccc(N2CCN(C(=O)CCc3cc4c(cc3N)OCO4)CC2)cc1 | 21.5 | Non-toxic | 
8 | COc1ccc(CCC(=O)N2CCCCC2)cc1OC | < 0 | Non-toxic | 
9 | O=C(CCc1cc2c(cc1[N+](=O)[O-])OCO2)N1CCOCC1 | 31.4 | Non-toxic | 
10 | O=C(CCc1ccc2c(c1)OCO2)N1CCCCC1 | 53 | Non-toxic | 
11 | COc1ccc(N2CCN(C(=O)CCc3cc4c(cc3[N+](=O)[O-])OCO4)CC2)cc1 | 37.2 | Non-toxic | inhibition in vivo at 100 µmol/kg (Mus musculus [1]): 50%; Activity (Mus musculus [4]): inactive; Activity (Mus musculus [5]): Non-toxic; inhibition in vivo at 33.3 µmol/kg (Mus musculus [6]): 35.7%; inhibition in vivo at 100 µmol/kg (Mus musculus [7]): 40%; inhibition in vivo at 10 µmol/kg (Mus musculus [8]): 28.6%
12 | CCOC(=O)CCc1cc2c(cc1[N+](=O)[O-])OCO2 | 40.5 | Non-toxic | 
13 | CC(=O)Oc1ccccc1C(=O)O [ASPIRIN] |  |  | inhibition in vivo at 100 µmol/kg (Mus musculus [1]): 59%; inhibition in vivo at 100 µmol/kg (Mus musculus [7]): 31.2%; inhibition in vivo at 15 mg/kg (Mus musculus [9]): 62.3%
14 | CC1CCCCN1C(=O)CCc1ccc2c(c1)OCO2 (configuration not stated) | 20.1 | Non-toxic | 
15 | COc1cc(CCC(=O)N2CCOCC2)c([N+](=O)[O-])cc1OC | 15.3 | Non-toxic | 
16 | O=C(CCc1cc2c(cc1[N+](=O)[O-])OCO2)N1CCN(c2ccc(F)cc2)CC1 | 14.3 | Non-toxic | 
17 | O=C(CCc1cc2c(cc1[N+](=O)[O-])OCO2)N1CCCCC1 | 25.2 | Non-toxic | inhibition in vivo at 100 µmol/kg (Mus musculus [1]): 44.8%
18 | COc1cc(CCC(=O)N2CCCCC2)c([N+](=O)[O-])cc1OC | 33 | Non-toxic | inhibition in vivo at 100 µmol/kg (Mus musculus [1]): 39.1%
19 | O=C(CCc1cc2c(cc1[N+](=O)[O-])OCO2)Nc1ccccc1 | 12.9 | Non-toxic | 
20 | NC(=O)CCc1cc2c(cc1[N+](=O)[O-])OCO2 | 14.8 | Non-toxic | 
21 | O=C(CCc1cc2c(cc1[N+](=O)[O-])OCO2)N1CCN(c2ccc(Cl)c(Cl)c2)CC1 | 22 | Non-toxic | 
